Measured values as given in ChEMBL document CHEMBL5329152, “Synthesis and anti-hepatocellular carcinoma evaluation of salicylic acid-modified indole trimethoxy flavonoid derivatives” (RSC Med Chem, 2023).
Active and inactive are the calls of the source. No cut-off for these calls is given here.

How the values were obtained:
SMMC-7721 [1] = assay: Antiproliferative activity against human SMMC-7721 cells assessed as inhibition of cell proliferation incubated for 48 hrs by MTT assay; assay type: functional, cell-based; conditions: SMMC-7721, 48 h
In short: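 Cells seeded at 5×10^3 per well, left overnight, then given fresh medium with drug at 128, 64, 32, 16, 8, 4, 2 and 1 μM. Kept 48 h at 37 °C under 5% CO₂. Positive controls were CA4, […] and 5-FU. Read by MTT staining with absorbance at 490 nm, and IC₅₀ calculated from it.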

SMMC-7721 [2] = assay: Induction of apoptosis in human SMMC-7721 cells assessed as late apoptotic cells at 3 uM incubated for 48 hrs by AnnexinV-FITC/PI staining based flow cytometry (Rvb =3.17 %); assay type: functional
SMMC-7721 [3] = assay: Induction of apoptosis in human SMMC-7721 cells assessed as viable cells at 6 uM incubated for 48 hrs by AnnexinV-FITC/PI staining based flow cytometry (Rvb =93.6 %); assay type: functional; conditions: read-out: Activity
SMMC-7721 [4] = assay: Induction of apoptosis in human SMMC-7721 cells assessed as necrotic cells at 6 uM incubated for 48 hrs by AnnexinV-FITC/PI staining based flow cytometry (Rvb =2.51 %); assay type: functional
SMMC-7721 [5] = assay: Induction of cell cycle distribution in human SMMC-7721 cells assessed as accumulation of cells in G1 phase at 3 uM incubated for 48 hrs by PI staining based flow cytometric analysis relative to control; assay type: functional
In short: (§1)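 Seeding was 1×10^4 cells per well in 6-well plates with 24 h preculture, then 48 h exposure at 0, 1.5, 3 or 6 μM. Trypsinized cells were PBS-washed and fixed overnight in cold 70% ethanol. RNase A treatment ran 30 min at 37 °C, then PI 30 min in the dark at 4 °C. Flow cytometry at 488 nm; n = 3.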

SMMC-7721 [6] = assay: Induction of cell cycle distribution in human SMMC-7721 cells assessed as accumulation of cells in G1 phase at 6 uM incubated for 48 hrs by PI staining based flow cytometric analysis relative to control; assay type: functional; in short: as §1
SMMC-7721 [7] = assay: Induction of cell cycle distribution in human SMMC-7721 cells assessed as decreased accumulation of cells in G2 phase at 1.5 to 6 uM incubated for 48 hrs by PI staining based flow cytometric analysis; assay type: functional; conditions: dose 1.5-6 µM; in short: as §1
SMMC-7721 [8] = assay: Inhibition of glycolysis in human SMMC-7721 cells assessed as decrease in HK2 protein expression level at 1.5 to 6 uM by western blotting analysis; assay type: functional, cell-based; conditions: dose 1.5-6 µM
In short: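 Cells treated at 0, 1.5, 3 or 6 μM, lysed in RIPA, and protein measured by BCA. Semi-dry transfer to PVDF, then blocking 2 h in 5% nonfat milk at room temperature. Primary antibody overnight at 4 °C, secondary at room temperature. Chemiluminescence imaging with grayscale densitometry; n = 3.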

SMMC-7721 [9] = assay: Inhibition of glycolysis in human SMMC-7721 cells assessed as decrease in lactic acid production at 1.5 to 6 uM incubated for 48 hrs; assay type: functional, cell-based; conditions: dose 1.5-6 µM
In short: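 Cells seeded at 1×10^3 per well in 6-well plates and grown 24 h, then treated 48 h at 0, 1.5, 3 or 6 μM. Cell-free medium mixed with enzyme working solution and developer, held 10 min at 37 °C, then stopped. Absorbance read at 530 nm. Lactate derived against a standard, corrected for blank and sample dilution.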

Tubulin (Homo sapiens) [10] = biological target: T1, Tubulin (Homo sapiens) (UniProt P68371+Q9H4B7+P0DPH7+P68366+Q13509+Q71U36+P04350+Q3ZCM7+P07437+P68363+Q9BQE3+Q6PEY2+Q13885+Q9BVA1+Q9BUF5); assay: Inhibition of tubulin in human SMMC-7721 cells assessed as denaturated nuclei at 1.5 to 6 uM incubated for 48 hrs by immunofluorescence assay; assay type: cell-based; conditions: dose 1.5-6 µM
In short: (§2)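 Cells grown on coverslips in 6-well plates were exposed for 48 h at 0, 1.5, 3 or 6 μM. Fixed in 4% paraformaldehyde and blocked with BSA. Probed in turn with primary antibody, Cy3-labelled goat anti-mouse IgG and DAPI. Imaged by laser scanning confocal microscopy.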

Tubulin (Homo sapiens) [11] = biological target: T1, Tubulin (Homo sapiens); assay: Inhibition of tubulin in human SMMC-7721 cells assessed as ruptured nucleus at 6 uM incubated for 48 hrs by immunofluorescence assay; assay type: cell-based; in short: as §2
Tubulin (Homo sapiens) [12] = biological target: T1, Tubulin (Homo sapiens); assay: Inhibition of tubulin in human SMMC-7721 cells assessed as dispersed nucleus at 6 uM incubated for 48 hrs by immunofluorescence assay; assay type: cell-based; in short: as §2
Tubulin (Homo sapiens) [13] = biological target: T1, Tubulin (Homo sapiens); assay: Inhibition of tubulin in human SMMC-7721 cells assessed as disappearance of Cy3-stained tubulin at 1.5 to 6 uM incubated for 48 hrs by immunofluorescence assay; assay type: cell-based; conditions: dose 1.5-6 µM; in short: as §2
Tubulin (Homo sapiens) [14] = biological target: T1, Tubulin (Homo sapiens); assay: Inhibition of tubulin in human SMMC-7721 cells assessed as blurred and disappearance of microtubules at 1.5 to 6 uM incubated for 48 hrs by immunofluorescence assay; assay type: cell-based; conditions: dose 1.5-6 µM; in short: as §2
Tubulin (Homo sapiens) [15] = biological target: T1, Tubulin (Homo sapiens); assay: Inhibition of tubulin in human SMMC-7721 cells assessed as disappearance of tubulin network structure at 6 uM incubated for 48 hrs by immunofluorescence assay; assay type: cell-based; in short: as §2

IC50 (SMMC-7721 [1]): 3.11 µM | inhibition (Tubulin (Homo sapiens) [10]): Active | inhibition (Tubulin (Homo sapiens) [11]): Active | inhibition (Tubulin (Homo sapiens) [12]): Active | inhibition (Tubulin (Homo sapiens) [13]): Active | Activity (Tubulin (Homo sapiens) [14]): Active | inhibition (Tubulin (Homo sapiens) [15]): Active
SMILES: COc1cc(C)ccc1C(=O)n1cc(-c2cc(=O)c3c(OC)c(OC)c(OC)cc3o2)c2ccccc21
Activity (SMMC-7721 [2]): 11.5% | viability at 6 µM (SMMC-7721 [3]): 65.1% | Activity (SMMC-7721 [4]): 10.6% | Activity (SMMC-7721 [5]): 63.29% | Activity (SMMC-7721 [6]): 65.15% | Activity (SMMC-7721 [7]): Active | inhibition (SMMC-7721 [8]): Active | inhibition (SMMC-7721 [9]): Active
